Data set [1] has as its system A2780. As to the kind of experiment: Ratio of APO866 to compound for antitumor activity against human A2780 cells xenografted in NMRI/nude mouse. The class given is functional.
The subject of data set [2] is A2780. The data set can be described thus: Antitumor activity against human A2780 cells xenografted in NMRI/nude mouse assessed as tumor growth inhibition at 1.25 mg/kg, ip bid administered for 5 days measured at day 14 relative to vehicle-treated control. As to conditions: route intraperitoneal. It is filed as functional. In a few lines:
(§1)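 A2780 xenografts started from small tumours (about 100 mm³). Dosing was i.p. bid on days 0-4. Tumour volume was estimated as width²×length/2 and compared at day 14 with vehicle-treated animals as T/C%.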

Data set [3] relates to A2780. The data set can be described thus: Antitumor activity against human A2780 cells xenografted in NMRI/nude mouse assessed as tumor growth inhibition at 2.5 mg/kg, ip bid administered for 5 days measured at day 14 relative to vehicle-treated control. It is filed as functional. Conditions: route intraperitoneal. In a few lines: as §1
In data set [4] the test system is A2780. The data set can be described thus: Antitumor activity against human A2780 cells xenografted in NMRI/nude mouse assessed as tumor growth inhibition at 0.63 mg/kg, ip bid administered for 5 days measured at day 14 relative to vehicle-treated control. The class given is functional. As to conditions: route intraperitoneal. In a few lines: as §1
Data set [5] has as its system A2780. As to the kind of experiment: Antitumor activity against human A2780 cells xenografted in NMRI/nude mouse assessed as tumor growth inhibition at 5 to 10 mg/kg, ip bid administered for 10 days measured during compound administration. The class given is functional, organism-based. In a few lines:
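Mice bearing large A2780 xenografts were dosed i.p. bid at 5 and 10 mg/kg. Toxic signs were scored as body weight loss and reduced activity level compared with control mice. Tumour volume was estimated as width²×length/2.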

In data set [6] the test system is A2780. As to the kind of experiment: Antitumor activity against human A2780 cells xenografted in NMRI/nude mouse containing large tumors assessed as tumor growth inhibition at 3 mg/kg, ip bid administered on day 1 to 4 and day 7 to 11 measured during compound administration. It is filed as functional, organism-based. Set-up: dose 3 mg/kg.
Another data set concerns SK-OV-3. The data set can be described thus: Cytotoxicity against human SKOV3 cells by clonogenic assay. It is filed as functional, cell-based.
The nature of data set [7]: Cytotoxicity against human NYH cells by clonogenic assay. It is filed as functional, cell-based.
The test system of a further data set is PC-3. As to the kind of experiment: Cytotoxicity against human PC3 cells by clonogenic assay. It is filed as functional, cell-based.
For data set [8], the system named is MCF7. As to the kind of experiment: Cytotoxicity against human MCF7 cells after 96 hrs by clonogenic assay. The class given is functional, cell-based. Conditions: MCF7, 96 h. Put shortly: (§2)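 Cells were exposed to compound for the indicated time and then seeded in 3% agar over a sheep erythrocyte feeder layer. Plates were cultured 14–21 days at 37 °C, and colonies were counted with a digital colony counter.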

In data set [9] the test system is MCF7. As to the kind of experiment: Cytotoxicity against human MCF7 cells after 24 hrs by clonogenic assay. The class given is functional, cell-based. As to conditions: MCF7, 24 h. In a few lines:
as §2

For the next data set, the system named is DU-145. As to the kind of experiment: Cytotoxicity against human DU145 cells by clonogenic assay. It is filed as functional, cell-based.
The subject of a further data set is A-431. As to the kind of experiment: Cytotoxicity against human A431 cells by clonogenic assay. It is filed as functional, cell-based.
Data set [10] has as its system A2780. The data set can be described thus: Cytotoxicity against human A2780 cells after 24 hrs by clonogenic assay. It is filed as functional, cell-based. As to conditions: A2780, 24 h. In a few lines:
as §2

Data set [11] deals with HCT-116. The data set can be described thus: Resistance factor, ratio of IC50 for APO866-resistant human HCT116 cells to IC50 for human HCT116 cells. It is filed as functional.
The test system of data set [12] is HCT-116. As to the kind of experiment: Cytotoxicity against APO866-resistant human HCT116 cells assessed as growth inhibition after 72 hrs by WST-1 assay. It is filed as functional, cell-based. As to conditions: HCT-116, 72 h.
Data set [13] has as its system HCT-116. The data set can be described thus: Cytotoxicity against human HCT116 cells assessed as growth inhibition after 72 hrs by WST-1 assay. It is filed as functional, cell-based. As to conditions: HCT-116, 72 h.
For data set [14], the system named is MCF7. The data set can be described thus: Cytotoxicity against human MCF-7 cells assessed as growth inhibition after 72 hrs by WST-1 assay. The class given is functional, cell-based. As to conditions: MCF7, 72 h.
Data set [15] has as its system A2780. The data set can be described thus: Cytotoxicity against human A2780 cells assessed as growth inhibition after 72 hrs by WST-1 assay. As to conditions: A2780, 72 h. It is filed as functional, cell-based.
The next data set has as its system Mus musculus. As to the kind of experiment: Toxicity in human A2780 cells xenografted NMRI/nude mouse containing small tumors assessed as effect on body weight at 15 mg/kg, ip bid administered for 5 days measured at day 14 relative to vehicle-treated control. It is filed as organism-based. Also noted: dose 15 mg/kg, route intraperitoneal. Conditions: in vivo, 120 h.

The subject of data set [16] is A2780. The data set can be described thus: Antitumor activity against human A2780 cells xenografted in NMRI/nude mouse assessed as tumor growth inhibition at 15 mg/kg, ip bid administered for 5 days measured at day 14 relative to vehicle-treated control. It is filed as functional. Conditions: route intraperitoneal.
Data set [17] in a line: AUC in NMRI mouse at 20 mg/kg, iv. It is filed as ADME, organism-based. Also noted: dose 20 mg/kg, route intravenous. Conditions: plasma. In a few lines:
(§3)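 Mouse PK after a single i.v. dose. Plasma proteins were precipitated with acetonitrile containing internal standard (3:1 v/v). Samples were analysed by UPLC-MS/MS on a C18 column at 40°C with an acetonitrile–0.05% formic acid gradient, using positive electrospray MRM. Parameters were derived by non-compartmental analysis.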

Data set [18] can be described thus: Clearance in NMRI mouse at 20 mg/kg, iv. It is filed as ADME, organism-based. Also noted: dose 20 mg/kg, route intravenous. As to conditions: in vivo. Put shortly:
as §3

Data set [19] is described as follows: Apparent volume of distribution in NMRI mouse at 20 mg/kg, iv. The class given is ADME, organism-based. Set-up: dose 20 mg/kg, route intravenous. Conditions: in vivo, read-out: Vz. Put shortly:
as §3

A short description of data set [20]: Cmax in NMRI mouse at 20 mg/kg, iv. It is filed as ADME, organism-based. Also noted: dose 20 mg/kg, route intravenous. Conditions: in vivo. Put shortly:
as §3

Data set [21] in a line: Tmax in NMRI mouse at 20 mg/kg, iv. Conditions: in vivo. Also noted: dose 20 mg/kg, route intravenous. The class given is ADME, organism-based. In a few lines:
as §3

Data set [22] in a line: Half life in NMRI mouse at 20 mg/kg, iv. As to conditions: in vivo. Set-up: dose 20 mg/kg, route intravenous. The class given is ADME, organism-based. Put shortly:
as §3

The nature of data set [23]: Toxicity in ip dosed NMRI mouse assessed as blood cell count administered as bid for 5 days. It is filed as organism-based. As to conditions: in vivo.
A short description of data set [24]: Toxicity in ip dosed NMRI mouse assessed as body weight loss administered as bid for 5 days. The class given is organism-based. Conditions: in vivo.
For data set [25], the system named is MCF7. The data set can be described thus: cells. Conditions: Homo sapiens.
Data set [26] concerns A2780. The data set can be described thus: cells. As to conditions: Homo sapiens.

Active and inactive are the calls of the source. No cut-off for these calls is given here.

On to `N#C/N=C(\NCCCCCCS(=O)(=O)N(OCCN1CCOCC1)C1CCCCC1)Nc1ccncc1`, for which the Ratio in the data set on A2780 [1] is on record as 12. Besides, the figures for the T/C with A2780 [2], with A2780 [3] and with A2780 [4] were 40%, 24% and 82%, respectively. The TGI result in the data set on A2780 [5] and in the data set with A2780 [6] was “Active” in each case. For the same compound, the IC50 is 9.9 nM in the data set with SK-OV-3; 0.3 nM in [7]; 0.53 nM in the data set on PC-3; 1.9 nM in the data set with MCF7 [8]; greater than 50 nM in the data set on MCF7 [9]; greater than 50 nM with DU-145. Also, the IC50 in the data set with A-431 was greater than 50 nM; with A2780 [10], 0.55 nM; with HCT-116 [12] it was greater than 5000 nM; in the data set with HCT-116 [13], 1.9 nM; with MCF7 [14] it was 0.33 nM; in the data set on A2780 [15], 0.025 nM. For the same compound, the “Ratio IC50” value with HCT-116 [11] came out at 128.

As to `O=C(/C=C/c1cccnc1)NCCCCC1CCN(C(=O)c2ccccc2)CC1` [DAPORINAD], in the data set with Mus musculus, the Activity entry is recorded as “Non-toxic”. Besides, the T/C in the data set with A2780 [16] came to 52%. The same compound showed an AUC in data set [17] of 12300 ng·h/mL. In data set [18], this compound had a clearance of 27 mL/min/kg. Besides, in data set [19], the Vd came to 0.998 L/kg. Further, the Cmax in data set [20] turned out to be 14600 ng/mL. The time of peak concentration (Tmax) in data set [21] came to 15 min. The compound further had a half-life in data set [22] of 24 min. For the same compound, the MTD at 120 h in data set [23] and in data set [24] was less than 10 mg/kg each time. The IC50 in the data set on SK-OV-3 was 211 nM; in data set [7], 1.5 nM; in the data set with PC-3, 3.8 nM; in the data set with A-431, 6.1 nM; in the data set on HCT-116 [12] it was 946 nM; with HCT-116 [13], 10.9 nM. For the same compound, the half-inhibitory concentration (IC50) in the data set on MCF7 [14] was determined as 7.4 nM; in the data set on A2780 [15], 1.6 nM; in the data set with MCF7 [25], 8.4 nM; in the data set with A2780 [26], 5.7 nM.

Source of the values: ChEMBL document CHEMBL3091343, “Nicotinamide phosphoribosyltransferase inhibitors, design, preparation, and structure-activity relationship” (J Med Chem, 2013).
